Bioassay records as filed in PubChem BioAssay.
HIV Env fusion: inhibitors of HIV-1 Env-driven cell-cell fusion, primary screen, HeLa-JRFL effector, CEM21 target cells, luciferase; inhibition, % at 12.3 µM; actives 1.1% (n = 360,000); AID 651610, 2012;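 active = mean replicate inhibition score of at least 50 and every replicate individually at or above 50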;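 also: 0% = plate neutral controls and 100% = maraviroc near 300 nM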
rRNA inh HTS: reduced GFP signal of wild-type E. coli, primary screen, bacterial rRNA inhibitor project, GFP/RFP fluorescence, OD600, single point. E. coli WT GFP vs humanized-ribosome RFP mutants, 24 h; active compounds read low; DMSO median 0, no signal -100. GFP signal change (wild-type ribosome), % (concentration not given with the values). actives 1.6% (n = 350,000);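 active = significant combined selectivity score with lowered wild-type GFP, culture density cut under 30%, mutant RFP and density less affected; inactive = any of these conditions unmet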
PGC1a acetyl inh: inhibitors of PGC1a acetylation signal, primary screen, cell-based, U2OS, AlphaScreen, inhibitor mode. AlphaScreen anti-acetyl-lysine; with virally co-expressed GCN5 acetyltransferase. inhibition, % at 15.6 µM. actives 0.17% (n = 350,000). AID 651687, 2012;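 active = every replicate shows inhibition of at least 40%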;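 also: 0% = neutral control wells and 100% = positive control wells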
FGF22 binding: binders of human FGF22 protein, primary screen, FGF22 synaptogenesis inhibitor project, biophysical, thermal shift, single point; actives 1.5% (n = 340,000); AID 651658, 2012; activity (Tm shift, normalised), % at 9.99 µM; recombinant FGF22 thermal shift, SYPRO orange fluorescence; percent of sucrose octasulfate shift, DMSO zero;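 active = mean Tm shift, scaled 0 neutral to 100 positive control, at about 1.3% or above, every replicate too, limit read from the data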
Target sequence (Q9HCT0 whole entry, looked up): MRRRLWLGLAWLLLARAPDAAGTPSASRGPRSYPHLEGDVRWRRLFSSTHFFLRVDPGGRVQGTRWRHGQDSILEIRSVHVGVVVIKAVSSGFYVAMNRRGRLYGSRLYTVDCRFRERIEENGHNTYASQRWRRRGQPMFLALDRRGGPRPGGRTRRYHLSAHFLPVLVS
Cneo AK release: Cryptococcus neoformans cell lysis inducers, primary screen, AK release luminescence, single concentration. C. neoformans lysis, adenylate kinase release luminescence, 4 h; normalised: neutral wells 0, clomiphene wells 100. lysis activity, % at 15 µM. AID 651654, 2012. actives 0.2% (n = 360,000);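 active = mean lysis activity across replicates of at least 80%, whatever share of replicates individually reach that level; inactive = mean lysis activity below 80%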
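Test system: log-phase Cryptococcus neoformans yeast cells. Input: 5 × 10^6 yeast cells/mL. Medium: fresh YPD growth medium. Doses: single dose. Incubation: static 4 h at 37 °C with compound, 1 h detection. Measured by: luminescent adenylate kinase detection reagent. Read-out: signal increase indicating cell lysis. Benchmarks: Clomiphene.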
ERAP1 inh: human ERAP1 aminopeptidase inhibitors, primary screen, biochemical, single point, plate reader. AID 652197, 2013. actives 0.15% (n = 340,000). Endoplasmic reticulum aminopeptidase 1 (Homo sapiens), Q9NZ08. recombinant ERAP1, Leu-AMC fluorescence, 60 min. inhibition, % at 10.7 µM;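 active = mean replicate inhibition of at least 30%, or all replicates individually reaching that 30% level; inactive = mean below 30% and not every replicate reaching it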;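 also: 0% = neutral control wells and 100% = L-leucinethiol positive control wells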
Active calls of the source: *; · = no result shown; ! = not confirmed by another sample; [ ] = another dose, or the depositor's remark. Sampled rows, rich in hits. Any-hit rate of the full collection: about 3.5%.

SMILES	HIV Env fusion	rRNA inh HTS	PGC1a acetyl inh	FGF22 binding	Cneo AK release	ERAP1 inh
CN1C(=O)c2cc(NC(=O)c3ccc(F)c(F)c3)ccc2OC[C@@H]2O[C@H](CC(=O)N3CCOCC3)CC[C@@H]21	10[16.7 µM]	-3	-2	0	4	·
O=C(Nc1ccc(F)cc1)c1ccc(CSc2ccc(Cl)cc2)o1	-5	-32*	-8	0	-3	-1
Cc1ccc(NC2=C/C(=N/S(=O)(=O)c3cccs3)c3ccccc3C2=O)cc1C	7	13	6	0	5	5
CC(NC(=O)C(c1ccccc1)c1ccccc1)C(=O)O (stereo not given)	·	12	32	0	1	1
COc1cccc(CNC(=O)c2cccnc2Sc2ccc(C)cc2C)c1	12	-31*	-5	0	3	2
COc1ccc(C=NNc2nc3ccccc3s2)cc1	-201	-7	-18	0	-3	1
O=C(c1ccco1)N1CCN(Cc2cccc([N+](=O)[O-])c2)CC1	20	8	11	44*	·	-1
O=[N+]([O-])c1cc(Cl)ccc1N1CCOCC1	-18	-5	-1	0	3	7
COc1ccc(C(=O)/C=C/c2cn(CC(O)CN3CCN(C)CC3)c3ccccc23)cc1OC (stereo not given)	-14	-11	10	0	·	·
CNC(=S)N(CCc1cccc(C)c1)Cc1cc2cc(OC)c(OC)cc2[nH]c1=O	-2	-14	·	-1	·	5
COc1ccc2[nH]cc(CCNC(=O)Cn3cc(C)c(=O)[nH]c3=O)c2c1	-2	12	7	43*	-1	5
C[C@H](CO)N1C[C@H](C)[C@H](CN(C)C(=O)Nc2ccccc2)OCCCC[C@H](C)Oc2ccc(N(C)C)cc2C1=O	29[16.7 µM]	-5	7	·	·	·
O=[N+]([O-])c1ccccc1S(=O)(=O)NCc1ccc(F)cc1	17	-12	-5	0	·	10
COc1ccc(-c2ccc3c(c2)C2CC3CCN2S(=O)(=O)c2ccccc2C)cc1 (stereo not given)	57*	5	-14	0	0	1
CC(C)CC(=O)N1CC=CC[C@@H](c2ccc(Cl)cc2)N(Cc2ccc(Cl)cc2)C(=O)[C@@H]1Cc1ccccc1	76*	13	·	0	1	-1
COc1cccc(CN(C)C(=O)CCC(=O)c2cc(Br)ccc2OC)c1	10	-5	-4	0	-1	1
CN(C(=O)c1cccc(NC(=O)Cc2cccc(NC(=O)C3CCCN(C(=O)C4CCC4)C3)c2)c1)C1CCC1 (stereo not given)	85*	-5	-9	0	3	2
COc1ccc(OC)c(-c2csc(NC(=O)CN3C(=O)NC4(CCCC4)C3=O)n2)c1	-6	-25*	·	0	·	-1
Cc1ccc(-n2sc3ccccc3c2=O)cc1	25	·	·	·	·	·
CO[C@H]1CN(C)C(=O)c2cc(NC(=O)c3ccccc3F)ccc2OC[C@H](C)N(C(C)=O)C[C@H]1C	4[16.7 µM]	4	0	0	95*	-5
C[C@@H]1CCCCO[C@@H](CN(C)C(=O)Nc2cccc3ccccc23)[C@H](C)CN([C@@H](C)CO)C(=O)c2cc(NC(=O)Nc3ccc4c(c3)OCO4)ccc2O1	10[16.7 µM]	-2	15	·	1	-2
Cc1cc(NS(=O)(=O)c2ccc(NC(=O)COc3c(C)cc(Br)cc3C)cc2)no1	-7	-48	85*	0	-1	6
Cc1c(CCOC(=O)C23CC4CC(CC(C)(C4)C2)C3)sc[n+]1Cc1ccccc1	-25	·	5	·	-3	·
CCC(=O)Oc1ccc(C(=O)Nc2cccc(C(=O)NCC(C)C)c2)cc1	-4	-5	·	43*	·	-3
CC(=O)N1CCC2(CC1)CC(=O)c1cc(OCC(=O)NCc3ccco3)ccc1O2	-44	·	15	·	7	·
Cc1ccc(/C(O)=C2/C(=O)C(=O)N(c3ccccn3)C2c2ccc([N+](=O)[O-])cc2)cc1 (stereo not given)	-11	-3	-1	0	3	-1
O=C(COC(=O)c1nc(Cl)ccc1Cl)Nc1ccccc1OC(F)F	10	-19*	1	0	5	-5
N#CNC(=Nc1cccc(F)c1)SCc1ccccc1	1	0	·	44*	·	2
O/N=C/c1ccc2cccc(OCc3ccccc3)c2n1	22	-29*	-7	0	1	0
